The text below walks through data of ChEMBL document CHEMBL1149195, “N,N-dialkyl-2-phenylindol-3-ylglyoxylamides. A new class of potent and selective ligands at the peripheral benzodiazepine receptor” (J Med Chem, 2004).

One data set deals with Translocator protein (Rattus norvegicus, UniProt P16257). Description: Binding affinity to peripheral benzodiazepine receptors using [3H]-PK11195 radioligand in rat kidney mitochondrial membrane. Type of data set: cell membranes.
Data set [1] addresses GABA-A receptor; anion channel (Rattus norvegicus) (UniProt O09028+P15431+P18506+P18508+P19969+P20236+P23574+P23576+P28471+P28473+P30191+P62813+P63079+P63138+Q91ZM7+Q9ES14). The data set can be described thus: Percent inhibition of rat benzodiazepine receptor assayed using [3H]-flumazenil radioligand at 10 um concentration. Type of data set: protein-complex assay. In outline:
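Displacement of [3H]flumazenil specific binding in rat brain membranes by test compound at fixed 10 µM; percent inhibition as mean ± SEM of five determinations.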

For data set [2], the target named is T1, Cholesterol side-chain cleavage enzyme, mitochondrial (Rattus norvegicus, UniProt P14137).
T1 sequence (P14137 whole entry): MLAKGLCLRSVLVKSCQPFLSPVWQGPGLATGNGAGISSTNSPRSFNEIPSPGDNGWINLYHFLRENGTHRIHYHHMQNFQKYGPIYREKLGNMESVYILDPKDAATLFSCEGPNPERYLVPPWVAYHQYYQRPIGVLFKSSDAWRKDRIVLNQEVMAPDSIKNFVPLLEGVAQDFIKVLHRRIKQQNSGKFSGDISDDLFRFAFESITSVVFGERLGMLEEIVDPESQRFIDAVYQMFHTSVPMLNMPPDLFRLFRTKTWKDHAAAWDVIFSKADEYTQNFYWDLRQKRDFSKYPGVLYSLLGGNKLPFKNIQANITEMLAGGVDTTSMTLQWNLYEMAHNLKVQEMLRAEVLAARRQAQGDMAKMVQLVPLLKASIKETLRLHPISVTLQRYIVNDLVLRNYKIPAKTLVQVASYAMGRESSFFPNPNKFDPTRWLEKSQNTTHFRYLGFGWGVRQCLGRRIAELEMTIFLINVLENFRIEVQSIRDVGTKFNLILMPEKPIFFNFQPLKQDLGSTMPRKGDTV
The data set can be described thus: Stimulation of pregnenolone formation from rat C6 glioma cells. It is filed as functional, cell-based. Also on record: concentration or dose not given beside the values. In outline:
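Rat C6 glioma cells exposed to compound for 2 h at 37 °C; pregnenolone measured by radioimmunoassay and expressed as % increase over control; mean ± SEM of at least three determinations.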

Sequence of Translocator protein (P16257 whole entry, looked up): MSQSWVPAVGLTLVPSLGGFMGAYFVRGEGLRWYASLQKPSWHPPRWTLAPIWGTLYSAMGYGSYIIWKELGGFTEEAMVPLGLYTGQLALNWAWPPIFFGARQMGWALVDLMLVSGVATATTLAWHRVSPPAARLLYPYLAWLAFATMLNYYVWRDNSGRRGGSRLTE

As a reminder, the Ki is a measure of affinity in units of concentration, obtained from inhibition or displacement. As a reminder, the inhibition is the percentage by which the read-out fell short of the control. `CCCCCCN(CCCCCC)C(=O)C(=O)c1c(-c2ccccc2)[nH]c2ccc(Cl)cc12` came in with a Ki at Translocator protein of 58.4 nM. The same compound showed an inhibition in data set [1] of 3%. The Activity in data set [2] came to 31%.

The compound `CCN(CC)C(=O)C(=O)c1c(-c2ccccc2)[nH]c2ccccc12` showed an inhibitory constant (Ki) on Translocator protein of 43 nM. Also, in data set [1], the inhibition came to 6%.

On to `CCCCNC(=O)C(=O)c1c(-c2ccccc2)[nH]c2ccccc12`, for which the affinity at Translocator protein, expressed as Ki, was 1170 nM. In data set [1], the inhibition came out at 12%.

As to `CCCN(CCC)C(=O)C(=O)c1c(-c2ccc(Cl)cc2)[nH]c2ccc(Cl)cc12`, at Translocator protein, the inhibition constant (Ki) was determined as 0.62 nM. The compound also gave an inhibition in data set [1] of 5%. In data set [2], this compound came in with an Activity of 49%.

At Translocator protein, `CCCCCCN(CCCCCC)C(=O)C(=O)c1c(-c2ccc(F)cc2)[nH]c2ccccc12` had an inhibition constant (Ki) of 0.37 nM. Also, the inhibition in data set [1] was found to be 0%. Further, in data set [2], the Activity was found to be 62%.

For the compound `CCCCCCN(CCCCCC)C(=O)C(=O)c1c(-c2ccc(C)cc2)[nH]c2ccccc12`, at Translocator protein, the Ki worked out at 1.6 nM. Moreover, the inhibition in data set [1] was found to be 6%. In addition, the Activity in data set [2] was determined as 77%.

Compound `CCCCN(CCCC)C(=O)C(=O)c1c(-c2ccc(Cl)cc2)[nH]c2ccccc12` showed a Ki on Translocator protein of 1 nM. Besides, the inhibition in data set [1] worked out at 0%. The same compound showed an Activity in data set [2] of 55%.

For the compound `CCCCN(CCCC)C(=O)C(=O)c1c(-c2ccccc2)[nH]c2ccccc12`, the inhibition constant (Ki) at Translocator protein stood at 7.5 nM. Moreover, the inhibition in data set [1] is 3%. In data set [2], this compound gave an Activity of 23%.

Regarding `CCCCN(CCCC)C(=O)C(=O)c1c(-c2ccc(C)cc2)[nH]c2ccccc12`, the Ki at Translocator protein came to 3.8 nM. Moreover, the inhibition in data set [1] came to 11%. This compound also had an Activity in data set [2] of 58%.

In turn, `CCCCN(CCCC)C(=O)C(=O)c1c(-c2ccc(F)cc2)[nH]c2ccccc12` came in with an inhibition in data set [1] of 0%. In data set [2], this compound had an Activity of 26%.

The compound `CC(C)N(C(=O)C(=O)c1c(-c2ccccc2)[nH]c2ccccc12)C(C)C` gave a Ki at Translocator protein of 103 nM. Moreover, the inhibition in data set [1] stood at 4%.

`CCCNC(=O)C(=O)c1c(-c2ccccc2)[nH]c2ccccc12`: the Ki at Translocator protein is 815 nM.

With `O=C(C(=O)N1CCCC1)c1c(-c2ccccc2)[nH]c2ccccc12`, affinity at Translocator protein was put at a Ki of 2400 nM. This compound registered an inhibition in data set [1] of 4%.

For `CCCN(CCC)C(=O)C(=O)c1c(-c2ccc(Cl)cc2)[nH]c2ccccc12`, at Translocator protein, the affinity, expressed as Ki, was 4.65 nM. Further, the inhibition in data set [1] was determined as 14%. In data set [2], this compound returned an Activity of 40%.

On Translocator protein, `CCCCCCN(CCCCCC)C(=O)C(=O)c1c(-c2ccc(Cl)cc2)[nH]c2ccc(Cl)cc12` gave an inhibition constant Ki of 5.8 nM. In addition, the inhibition in data set [1] came to 3%. In data set [2], this compound gave an Activity of 166%.

Regarding `O=C(C(=O)N1CCCCCC1)c1c(-c2ccccc2)[nH]c2ccccc12`, on Translocator protein, the Ki is 33 nM. Besides, the inhibition in data set [1] stood at 5%.

For `CCCCN(CCCC)C(=O)C(=O)c1c(-c2ccc(Cl)cc2)[nH]c2ccc(Cl)cc12`, the inhibitory constant (Ki) at Translocator protein turned out to be 1.9 nM. Besides, the inhibition in data set [1] came to 0%. Moreover, the Activity in data set [2] was 147%.

`CCCCCN(CCCCC)C(=O)C(=O)c1c(-c2ccccc2)[nH]c2ccccc12` showed a Ki at Translocator protein of 16 nM. In data set [1], this compound showed an inhibition of 3%. Moreover, the Activity in data set [2] is given as 35%.

Turning to `CCCN(CCC)C(=O)C(=O)c1c(-c2ccc(C)cc2)[nH]c2ccccc12`, the inhibition in data set [1] came to 7%. This compound also gave an Activity in data set [2] of 148%.

On to `CCCN(CCC)C(=O)Cc1c(-c2ccc(Cl)cc2)nc2ccc(Cl)cn12` [ALPIDEM], for which the inhibitory constant (Ki) at Translocator protein is 7 nM. Further, in data set [1], the inhibition was 28%.

`CCCCN(CCCC)C(=O)C(=O)c1c(-c2ccccc2)[nH]c2ccc(Cl)cc12` displayed a Ki at Translocator protein of 4.91 nM. The same compound displayed an inhibition in data set [1] of 13%. In data set [2], the Activity is given as 5%.

Take `O=C(C(=O)N1CCCCC1)c1c(-c2ccccc2)[nH]c2ccccc12`: the Ki on Translocator protein stood at 665 nM. Further, the inhibition in data set [1] worked out at 3%.

In turn, `CCCN(CCC)C(=O)C(=O)c1c(-c2ccccc2)[nH]c2ccccc12` registered an inhibition in data set [1] of 16%. Further, in data set [2], the Activity is on record as 8%.

Compound `CCCN(CCC)C(=O)C(=O)c1c(-c2ccc(F)cc2)[nH]c2ccccc12` registered an inhibition constant Ki on Translocator protein of 4.28 nM. For the same compound, the inhibition in data set [1] worked out at 4%. This compound gave an Activity in data set [2] of 20%.

For the compound `CCC(C)N(C(=O)C(=O)c1c(-c2ccccc2)[nH]c2ccccc12)C(C)CC` (stereo unspecified), the inhibitory constant (Ki) at Translocator protein was determined as 17 nM. In data set [1], the inhibition is 5%. The compound also displayed an Activity in data set [2] of 10%.

`CCCCCCN(CCCCCC)C(=O)C(=O)c1c(-c2ccc(Cl)cc2)[nH]c2ccccc12` returned a Ki on Translocator protein of 0.55 nM. Moreover, the inhibition in data set [1] came out at 4%. For the same compound, the Activity in data set [2] was determined as 109%.

For `CCCN(CCC)C(=O)C(=O)c1c(-c2ccccc2)[nH]c2ccc(Cl)cc12`, at Translocator protein, the inhibitory constant (Ki) came to 2.8 nM. The compound further gave an inhibition in data set [1] of 10%. Further, the Activity in data set [2] amounted to 10%.

The compound `CCCCCCN(CCCCCC)C(=O)C(=O)c1c(-c2ccccc2)[nH]c2ccccc12` returned an inhibition in data set [1] of 10%. The compound further returned an Activity in data set [2] of 30%.
